Results as given in article PMC6679735 (Biochimica et biophysica acta. Molecular and cell biology …, 2019).
Read-outs that look alike come from different tables or passages of the source. Values belong to the molecule of their own block, whether it stands above or below them.

Assays:
Npc1^I1061T/I1061T mice [1] = test: Lipidomic profiling of liver and brain after six-week treatment; format: in vivo, mouse; details: six weeks weekly treatment, versus vehicle
[2] = Maximum drug concentration of HPβCD after a peripheral dose; format: in vivo; details: peripheral dose of 4000 mg/kg HPβCD with PEG400/DMSO; extrapolated
NPC1 patients = details: Phase 1/2a trial; cited from earlier work
[3] = direct CNS administration; cited from earlier work
histone H3 [4] = test: Acute histone H3 acetylation in liver by western blot, 1 h after single dose; format: in vivo, C57BL/6J mice; details: one hour post single injection, versus vehicle
NPC1 cat model = details: 4000 mg/kg HPβCD; cited from earlier work
[5] = tested on: human NPC1^I1061T fibroblasts; test: Filipin LSO compartment ratio dose response in fibroblasts; format: cell-based; details: 72 h, 40 nM to 10 μM
Outline: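 Human fibroblasts in MEM with 5% FBS, seeded in 384-well plates at 450 cells/well and incubated overnight. Test compound added at 40 nM–10 μM final; DMSO control on each plate. After 72 h, cells were PBS-washed, fixed in 1.5% PFA, and stained with 50 μg/ml filipin plus Draq5. Automated imaging at four sites/well gave the LSO compartment ratio, normalised to DMSO. Four wells per condition, three experiments.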

[6] = format: in vivo, C57BL/6J mice
Outline: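 Five-week-old male C57BL/6J mice received a single i.p. injection (10 μL/g). Plasma, liver and brain were harvested at 0.25, 1, 2, 4 and 7 h, n=4 per time point. Analyte was measured by LC-MS/MS on a C18 column with a d5-labelled internal standard and eight duplicate calibrators. Non-compartmental parameters used mean concentrations of 3–4 mice per time point; AUC by the linear trapezoidal method.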

Npc1^I1061T/I1061T mice [7] = format: in vivo, mouse; details: liver; six weeks treatment, versus vehicle
Outline: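 Mice were dosed i.p. at 10 μL/g from four weeks of age, weekly for six weeks (one arm three times weekly). HPβCD was 2000 mg/kg (4000 mg/kg in the 3x/wk arm). Saline perfusion 1 h after the last dose. PFA-fixed liver was cut at 35 μm on a vibratome and stained with 0.005% filipin in PBS, with a DMSO-only control. Two blinded reviewers scored hepatocyte staining 0–5.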

Npc1^nmf164 mice = details: 150mg/kg vorinostat in PEG/DMSO vehicle; cited from earlier work
NPC1^I1061T protein = format: in vivo, mouse; details: six weeks treatment, versus vehicle
[8] = tested on: murine embryonic fibroblasts and human fibroblasts expressing the NPC1^I1061T protein; details: cited from earlier work
histone H3 [9] = test: Histone H3 acetylation in liver and brain after six-week treatment; format: in vivo, Npc1^I1061T/I1061T mice; details: end of six-week treatment, one hour after final dose
Outline: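 Four-week-old mice were dosed weekly i.p. at 10 μL/g for six weeks and harvested 1 h after the final dose. Frozen cortex was homogenised in TNEN buffer (pH 8) with protease inhibitors and 1 mM PMSF, then spun at 10,000 × g for 10 min at 4°C. Equal protein was run on 4–12% Bis-Tris gels and blotted with anti-H3 (1:10,000) and anti-acetyl-H3 (1:1000). Hsp90 was the loading control; detection by chemiluminescence.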

[10] = tested on: bone marrow-derived macrophages from Npc1^I1061T/I1061T mice; test: Filipin LSO assay in bone marrow-derived macrophages; format: cell-based, mouse
[11] = male, C57BL/6J, mouse, brain, ip, 50 mg/kg
[12] = male, C57BL/6J, mouse, liver, ip, 50 mg/kg
[13] = male, C57BL/6J, mouse, plasma, ip, 50 mg/kg

Compound: CC(=O)Nc1ccc(C(=O)Nc2ccccc2N)cc1 [CI994]
Lipid storage in liver (lipidomics, sphingolipid and sterol species) (Npc1^I1061T/I1061T mice [1]): none of the treatment groups administered formulations containing vorinostat, CI994, or IVA alone showed evidence of lipid reduction

Maximum drug concentration achieved [2]: ~ 15 μM
Compound: CC(O)COC[C@H]1O[C@@H]2O[C@H]3[C@H](O)[C@@H](O)[C@@H](O[C@H]4[C@H](O)[C@@H](O)[C@@H](O[C@H]5[C@H](O)[C@@H](O)[C@@H](O[C@H]6[C@H](O)[C@@H](O)[C@@H](O[C@H]7[C@H](O)[C@@H](O)[C@@H](O[C@H]8[C@H](O)[C@@H](O)[C@@H](O[C@H]1[C@H](O)[C@H]2O)O[C@@H]8COCC(C)O)O[C@@H]7COCC(C)O)O[C@@H]6COCC(C)O)O[C@@H]5COCC(C)O)O[C@@H]4COCC(C)O)O[C@@H]3COCC(C)O (stereo partly drawn) [HPβCD, 2-hydroxypropyl-β-cyclodextrin]
Neurodegenerative disease progression (NPC1 patients): effective in slowing neurodegenerative disease progression
Drug concentration achieved in CSF [3]: 1000 µM
Liver histone H3 acetylation (acetylated H3 / total H3) (histone H3 [4]): did not increase H3 acetylation acutely
Toxicity of peripheral dose (NPC1 cat model): toxic in the NPC1 cat model

Compound: O=C(O)CCCCCCC(=O)Nc1ccccc1 [IVA, 8-oxo-8-(phenylamino)octanoic acid]
Effect on lysosomal cholesterol storage (filipin LSO compartment ratio) [5]: had no effect on cholesterol storage
Lipid storage in liver (lipidomics, sphingolipid and sterol species) (Npc1^I1061T/I1061T mice [1]): none of the treatment groups administered formulations containing vorinostat, CI994, or IVA alone showed evidence of lipid reduction
Liver histone H3 acetylation (acetylated H3 / total H3) (histone H3 [4]): No increase in acetylation

Vorinostat Cmax, brain ([6]; brain, single i.p. dose): 1163 ng/mL
Vorinostat Cmax, liver ([6]; liver, single i.p. dose): 209 ng/mL
AUC(0-t) [6, 11]: 1240 ng·h/mL
Tmax [6, 11]: 15 min
AUC(0-t) [6, 12]: 513 ng·h/mL
Tmax [6, 12]: 15 min
AUC(0-inf) [6, 13]: 7600 ng·h/mL
AUC(0-t) [6, 13]: 7540 ng·h/mL
Cmax [6, 13]: 10500 ng/mL
Tmax [6, 13]: 15 min
half-life [6, 13]: 40.8 min
Compound: O=C(CCCCCCC(=O)Nc1ccccc1)NO [vorinostat, suberoylanilide hydroxamic acid]
Hepatocyte filipin staining (cholesterol storage) (Npc1^I1061T/I1061T mice [7]): did not alter cholesterol levels
Efficacy on disease progression, life span, or weight loss (Npc1^nmf164 mice): did not show efficacy
Liver pathology and function (Npc1^nmf164 mice): limited improvement in liver pathology and function
NPC1 mutant protein expression and lipid accumulation (Npc1^nmf164 mice): remained unchanged
NPC1^I1061T protein expression in liver (NPC1^I1061T protein): reduction of NPC1 protein
Effect on lysosomal cholesterol storage (filipin LSO compartment ratio) [5]: reduces lysosomal cholesterol
Lipid storage in liver (lipidomics, sphingolipid and sterol species) (Npc1^I1061T/I1061T mice [1]): modest reduction in only a single lipid species (MCer 24:0)
Cholesterol storage [8]: effective in reducing cholesterol storage
Ratio of acetylated histone H3 to total histone H3 in brain (histone H3 [9]; brain): showed an increase in the ratio
Ratio of acetylated histone H3 to total histone H3 in liver (histone H3 [9]; liver): significant increase in the ratio of acetylated histone H3 relative to total histone H3
Liver histone H3 acetylation (acetylated H3 / total H3) (histone H3 [4]): Increased histone 3 acetylation
Reduction of cholesterol accumulation in differentiated macrophages ([10]; 4 nM to 10 μM, 48h or 72h): not effective at reducing the cholesterol accumulation
Cholesterol accumulation in LSOs (filipin intensity) at 330 nM ([10]; 330 nM, normalized to DMSO treated cells): slight decrease in cholesterol accumulation
Concentration toxic to BMMs ([10]; 48h or 72h treatment): above 1 μM
